In brackets after ≈: the same amount, converted by molar mass. Bridge positions count the residues as written; N and C are the ends. Square brackets hold non-standard residues; d marks the D form. Peptide text beside a SMILES is read from it. * marks the point of attachment. Palmitoyl = CCCCCCCCCCCCCCCC(=O)*; Myristoyl = CCCCCCCCCCCCCC(=O)*; Lauroyl = CCCCCCCCCCCC(=O)*; dOrn = NCCC[C@@H](N)C(=O)O; Orn = NCCC[C@H](N)C(=O)O; Hexanoyl = CCCCCC(=O)*
Experiments:
Assay type in all cases: functional
Staphylococcus aureus = experiment: Antibacterial activity against Staphylococcus aureus USA300 assessed as inhibition of bacterial growth incubated for 18 hrs by CLSI protocol based method
Procedure, shortened: (§1)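 Single colonies from blood agar (16 h, 37 °C) grown in TSB at 37 °C, 220 rpm to OD600 ~0.5, then diluted in MHB to 2×10^5 CFU/mL. Mixed with serial MHB dilutions of DMSO stocks in polypropylene plates, sealed, and incubated 18 h at 37 °C, 600 rpm. MIC was taken as the lowest concentration with no visible growth; three technical replicates.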

Escherichia coli [1] = experiment: Antibacterial activity against Escherichia coli ATCC 25922 assessed as inhibition of bacterial growth incubated for 18 hrs by CLSI protocol based method
Procedure, shortened: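 Broth microdilution MIC. Strain streaked from glycerol stock on sheep blood agar (16 h, 37 °C); a colony was grown in TSB at 37 °C, 220 rpm, to OD600 about 0.5. Cells were diluted in MHB to 2×10^5 CFU/mL and added 1:1 to serial dilutions in MHB in polypropylene plates.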

Klebsiella pneumoniae = experiment: Antibacterial activity against Klebsiella pneumoniae ATCC 13883 assessed as inhibition of bacterial growth incubated for 18 hrs by CLSI protocol based method; procedure, shortened: as §1
Acinetobacter baumannii = experiment: Antibacterial activity against Acinetobacter baumannii ATCC 17961 assessed as inhibition of bacterial growth incubated for 18 hrs by CLSI protocol based method; procedure, shortened: as §1
Pseudomonas aeruginosa = experiment: Antibacterial activity against Pseudomonas aeruginosa PAO1 assessed as inhibition of bacterial growth incubated for 18 hrs by CLSI protocol based method; procedure, shortened: as §1
Escherichia coli [2] = experiment: Antibacterial activity against colistin-resistant Escherichia coli ATCC 25922 carrying MCR-1 gene assessed as inhibition of bacterial growth incubated for 18 hrs by CLSI protocol based method
Procedure, shortened: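 Broth microdilution MIC. MCR-1 strain grown from glycerol stock in TSB with kanamycin (16 h, 37 °C, 220 rpm), diluted 100-fold in the same medium and grown to OD600 about 0.5. Cells were diluted in MHB to 2×10^5 CFU/mL and added 1:1 to serial dilutions in MHB. Incubated 18 h, 37 °C, 600 rpm; visual lowest no-growth concentration; three technical replicates.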

| SMILES | MIC (Staphylococcus aureus) [µg/mL] | MIC (Escherichia coli [1]) [µg/mL] | MIC (Klebsiella pneumoniae) [µg/mL] | MIC (Acinetobacter baumannii) [µg/mL] | MIC (Pseudomonas aeruginosa) [µg/mL] | MIC (Escherichia coli [2]) [µg/mL] |
| --- | --- | --- | --- | --- | --- | --- |
| CC[C@H](C)[C@@H]1NC(=O)[C@@H](NC(=O)[C@H](Cc2c[nH]c3ccccc23)NC(=O)[C@@H](CCCN)NC(=O)CNC(=O)[C@H](CCCN)NC(=O)[C@@H](CCCN)NC(=O)[C@@H](Cc2c[nH]c3ccccc23)NC(=O)[C@@H](Cc2ccc(O)cc2)NC(=O)[C@H](N)CO)[C@@H](C)OC(=O)CNC(=O)CNC(=O)[C@H](CC(N)=O)NC1=O (H-[dS][dY][dW][dOrn][Orn]G[dOrn]WTINGG; ester 9-C) | > 32 | > 32 | > 32 | > 32 | > 32 | – |
| CCCCCC(=O)N[C@H](CC(N)=O)C(=O)N[C@H](Cc1ccc(O)cc1)C(=O)N[C@H](Cc1c[nH]c2ccccc12)C(=O)N[C@H](CCCN)C(=O)N[C@@H](CCCN)C(=O)NCC(=O)N[C@H](CCCN)C(=O)N[C@@H](Cc1c[nH]c2ccccc12)C(=O)N[C@@H]1C(=O)N[C@@H]([C@@H](C)CC)C(=O)NCC(=O)N[C@@H](CO)C(=O)O[C@@H]1C (Hexanoyl-[dN][dY][dW][dOrn][Orn]G[dOrn]WTIGS; ester 9-C) | > 32 | 8 (≈ 5.31 µM) | 4 (≈ 2.66 µM) | 16 (≈ 10.6 µM) | > 32 | 8 (≈ 5.31 µM) |
| CCCCCC(=O)N[C@H](CO)C(=O)N[C@H](Cc1ccc(O)cc1)C(=O)N[C@H](Cc1c[nH]c2ccccc12)C(=O)N[C@H](CCCN)C(=O)N[C@@H](CCCN)C(=O)NCC(=O)N[C@H](CCCN)C(=O)N[C@@H](Cc1c[nH]c2ccccc12)C(=O)N[C@@H]1C(=O)N[C@@H]([C@@H](C)CC)C(=O)N[C@@H](CC(N)=O)C(=O)NCC(=O)NCC(=O)O[C@@H]1C (Hexanoyl-[dS][dY][dW][dOrn][Orn]G[dOrn]WTINGG; ester 9-C) | > 32 | 4 (≈ 2.56 µM) | 8 (≈ 5.12 µM) | 16 (≈ 10.2 µM) | 4 (≈ 2.56 µM) | 8 (≈ 5.12 µM) |
| CCCCCCCCCCCC(=O)N[C@H](CC(N)=O)C(=O)N[C@H](Cc1ccc(O)cc1)C(=O)N[C@H](Cc1c[nH]c2ccccc12)C(=O)N[C@H](CCCN)C(=O)N[C@@H](CCCN)C(=O)NCC(=O)N[C@H](CCCN)C(=O)N[C@@H](Cc1c[nH]c2ccccc12)C(=O)N[C@@H]1C(=O)N[C@@H]([C@@H](C)CC)C(=O)NCC(=O)N[C@@H](CO)C(=O)O[C@@H]1C (Lauroyl-[dN][dY][dW][dOrn][Orn]G[dOrn]WTIGS; ester 9-C) | 32 (≈ 20.1 µM) | 8 (≈ 5.03 µM) | 8 (≈ 5.03 µM) | 4 (≈ 2.52 µM) | 16 (≈ 10.1 µM) | 8 (≈ 5.03 µM) |
| CCCCCCCCCCCC(=O)N[C@H](CO)C(=O)N[C@H](Cc1ccc(O)cc1)C(=O)N[C@H](Cc1c[nH]c2ccccc12)C(=O)N[C@H](CCCN)C(=O)N[C@@H](CCCN)C(=O)NCC(=O)N[C@H](CCCN)C(=O)N[C@@H](Cc1c[nH]c2ccccc12)C(=O)N[C@@H]1C(=O)N[C@@H]([C@@H](C)CC)C(=O)N[C@@H](CC(N)=O)C(=O)NCC(=O)NCC(=O)O[C@@H]1C (Lauroyl-[dS][dY][dW][dOrn][Orn]G[dOrn]WTINGG; ester 9-C) | 32 (≈ 19.4 µM) | 4 (≈ 2.43 µM) | 8 (≈ 4.86 µM) | 2 (≈ 1.21 µM) | 8 (≈ 4.86 µM) | 4 (≈ 2.43 µM) |
| CCCCCCCCCCCCCC(=O)N[C@H](CC(N)=O)C(=O)N[C@H](Cc1ccc(O)cc1)C(=O)N[C@H](Cc1c[nH]c2ccccc12)C(=O)N[C@H](CCCN)C(=O)N[C@@H](CCCN)C(=O)NCC(=O)N[C@H](CCCN)C(=O)N[C@@H](Cc1c[nH]c2ccccc12)C(=O)N[C@@H]1C(=O)N[C@@H]([C@@H](C)CC)C(=O)NCC(=O)N[C@@H](CO)C(=O)O[C@@H]1C (Myristoyl-[dN][dY][dW][dOrn][Orn]G[dOrn]WTIGS; ester 9-C) | > 32 | 16 (≈ 9.89 µM) | 32 (≈ 19.8 µM) | 4 (≈ 2.47 µM) | 32 (≈ 19.8 µM) | 16 (≈ 9.89 µM) |
| CCCCCCCCCCCCCC(=O)N[C@H](CO)C(=O)N[C@H](Cc1ccc(O)cc1)C(=O)N[C@H](Cc1c[nH]c2ccccc12)C(=O)N[C@H](CCCN)C(=O)N[C@@H](CCCN)C(=O)NCC(=O)N[C@H](CCCN)C(=O)N[C@@H](Cc1c[nH]c2ccccc12)C(=O)N[C@@H]1C(=O)N[C@@H]([C@@H](C)CC)C(=O)N[C@@H](CC(N)=O)C(=O)NCC(=O)NCC(=O)O[C@@H]1C (Myristoyl-[dS][dY][dW][dOrn][Orn]G[dOrn]WTINGG; ester 9-C) | 16 (≈ 9.55 µM) | 8 (≈ 4.78 µM) | 8 (≈ 4.78 µM) | 2 (≈ 1.19 µM) | 8 (≈ 4.78 µM) | 8 (≈ 4.78 µM) |
| CCCCCCCCCCCCCCCC(=O)N[C@H](CC(N)=O)C(=O)N[C@H](Cc1ccc(O)cc1)C(=O)N[C@H](Cc1c[nH]c2ccccc12)C(=O)N[C@H](CCCN)C(=O)N[C@@H](CCCN)C(=O)NCC(=O)N[C@H](CCCN)C(=O)N[C@@H](Cc1c[nH]c2ccccc12)C(=O)N[C@@H]1C(=O)N[C@@H]([C@@H](C)CC)C(=O)NCC(=O)N[C@@H](CO)C(=O)O[C@@H]1C (Palmitoyl-[dN][dY][dW][dOrn][Orn]G[dOrn]WTIGS; ester 9-C) | > 32 | > 32 | > 32 | 32 (≈ 19.4 µM) | > 32 | – |
